WT yeast gro inh – growth inhibition of WT strain, primary screen, mitochondrial fusion inhibitor project, WT and mutant strains, chemical genetic. mitochondrial fusion phenotypic screen. inhibition, % at 10 µM. 190,000 tested, 2.1% active. AID 1362, 2008; in the data active = inhibition above about 58%; tested in S. cerevisiae
14-3-3 Bad inh – inhibitors of 14-3-3 zeta/Bad binding, primary screen, biochemical, TR-FRET, bovine 14-3-3 zeta; inhibition, % at 21.7 µM; TR-FRET 14-3-3zeta/Dy647-pBad peptide displacement, 1 h; AID 781, 2007; 220,000 tested, 0.71% active; 14-3-3 protein zeta/delta (Bos taurus), P63103;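 active = inhibition above about 70%, limit read from the data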;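 note: 0% = full 14-3-3 plus peptide FRET controls and 100% = background without 14-3-3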
Target sequence (P63103 whole entry, looked up): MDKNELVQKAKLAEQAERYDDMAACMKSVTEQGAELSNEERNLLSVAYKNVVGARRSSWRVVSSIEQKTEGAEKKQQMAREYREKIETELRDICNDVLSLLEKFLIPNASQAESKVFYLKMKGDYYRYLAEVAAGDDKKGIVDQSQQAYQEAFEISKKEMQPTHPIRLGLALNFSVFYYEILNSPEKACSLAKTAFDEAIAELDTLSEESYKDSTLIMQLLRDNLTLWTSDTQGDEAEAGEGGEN
NCF1 inh – p47phox/p22phox peptide binding inhibitors, primary screen, biochemical, uHTS, NADPH oxidase regulatory subunit; fluorescence polarization, 2 h; AID 1274, 2008; inhibition, % at 24.7 µM; Neutrophil cytosol factor 1 (Homo sapiens), P14598; 220,000 tested, 0.53% active;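 active = inhibition above about 30%, limit read from the data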;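 note: 0% = p47phox with labelled peptide and 100% = labelled peptide alone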
RBBP9 inhibitor – human RBBP9 inhibitors, primary screen, biochemical, fluorescence polarization, FP-Rh probe, HTS; Serine hydrolase RBBP9 (Homo sapiens), O75884; recombinant RBBP9; inhibition, % at 7.94 µM; 220,000 tested, 0.2% active; AID 1515, 2009;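 active = inhibition above the campaign mean of all tested compounds plus 3 SD, cut at about 14% in these data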;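 note: plate controls were DMSO wells with RBBP9 for no effect and wells lacking RBBP9 protein for full effect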
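Test system: recombinant human RBBP9; Timing: 30 min then 45 min, 25 °C; Detection: fluorescence polarization; Control set: RBBP9 with DMSO as uninhibited control, no-protein wells as full inhibition; Compound dosing: one concentration, 7.94 µM nominal, 0.794% DMSO; Probe or stimulus: FP-Rh activity-based probe, 375 nM before mixing.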
KCC2 mod – KCC2 cotransporter modulators, thallium flux, primary screen, cell-based, HEK293 KCC2, FluoZin-2 fluorescence, MLSMR. AID 1456, 2008. KCC2 cells, thallium flux FluoZin-2 fluorescence. 190,000 tested, 2.2% active. B-score of Tl+ flux slope (higher = more flux/activation; lower = inhibition) at 10 µM;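 active = thallium flux slope and its plate-corrected score both differing from the plate sample mean at a set confidence after two filtering rounds, in either direction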;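 note: slope of fluorescence scaled to starting intensity during 10 to 20 s after thallium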
ROMK mod – ROMK potassium channel modulators, primary screen, cell-based, thallium flux, MLSMR library | Tet-inducible ROMK, thallium flux fluorescence; actives lie on both sides | B-score at 10 µM | 130,000 tested, 2% active | ATP-sensitive inward rectifier potassium channel 1 (Homo sapiens), P48048;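 active = signal ratio slope over the read window, or its plate-corrected B-score, at least 3 SD from the plate mean, either direction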;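 note: B-score of the F/F0 ratio slope over 7 to 12 s after thallium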
Target sequence (P48048 whole entry, looked up): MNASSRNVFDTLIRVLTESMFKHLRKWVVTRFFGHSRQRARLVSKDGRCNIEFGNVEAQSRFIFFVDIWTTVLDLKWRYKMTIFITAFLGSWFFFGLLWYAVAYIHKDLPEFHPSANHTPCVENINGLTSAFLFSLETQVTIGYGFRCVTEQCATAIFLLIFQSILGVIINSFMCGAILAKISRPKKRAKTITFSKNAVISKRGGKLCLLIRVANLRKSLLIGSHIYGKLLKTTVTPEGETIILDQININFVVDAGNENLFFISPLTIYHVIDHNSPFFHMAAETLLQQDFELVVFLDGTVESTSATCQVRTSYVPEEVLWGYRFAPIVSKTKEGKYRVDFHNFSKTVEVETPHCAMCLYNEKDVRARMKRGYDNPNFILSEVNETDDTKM
KCC2 sec1 – KCC2 modulators in sodium-free buffer, confirmation, cell-based, HEK293 KCC2, thallium flux, secondary assay | shares compounds with KCC2 mod | FluoZin2 fluorescence; hits give high values | normalised thallium flux (F/F0 slope) at 10 µM | 3,700 tested, 15% active | AID 1713, 2009;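 active = thallium flux slope above the same plate's solvent-only control mean plus 3 SD; inconclusive = the two replicate wells disagree; inactive = no significant difference from solvent-only control wells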
KCC2 bumet counter – thallium flux persisting under bumetanide in KCC2 cells, confirmation, counter-screen for KCC2 modulator project, cell-based, HEK293 KCC2, FluoZin2, secondary assay 3 | shares compounds with KCC2 mod | HEK293-KCC2 + bumetanide/ouabain; hits give high values | normalized thallium flux at 10 µM | 3,700 tested, 49% active;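 active = thallium entry rate above the same plate's blocked-transporter control wells by more than 3 SD; inconclusive = the two repeat wells disagree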;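 note: raw slope of fluorescence over initial fluorescence between 10 and 20 s after thallium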
KCC2 sec2 – KCC2 modulators without ouabain present, confirmation, cell-based, HEK293 KCC2, thallium flux, FluoZin2, secondary assay 2; normalized thallium flux at 10 µM; thallium flux FluoZin2 fluorescence; actives lie on both sides; F/F0 rise rate, 10–20 s post-thallium; shares compounds with KCC2 mod; 3,700 tested, 23% active;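 active = thallium flux slope more than 3 SD above or below the plate's solvent-only control mean, mostly below; inconclusive = the two repeat wells disagreed; inactive = no significant shift from solvent-only controls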;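 note: raw slope with 0.1% DMSO as baseline and bumetanide as block control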
HEK counter1 – thallium flux modulation in parental HEK cells, confirmation, counter-screen for KCC2 modulator project, cell-based, counterscreen 1; 3,700 tested, 46% active; HEK293 parental cells, thallium flux FluoZin2, ouabain; baseline-ratio fluorescence slope, 10–20 s after thallium; AID 1716, 2009; thallium flux rate (normalised fluorescence) at 10 µM; shares compounds with KCC2 mod;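 active = thallium flux rate significantly above the same plate's solvent-only control wells, beyond their mean plus 3 SD; inconclusive = the two replicate wells gave conflicting results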
KCC2 ouabain – KCC2 inhibitors and activators, ouabain retest, confirmation, HEK-KCC2 cells | shares compounds with KCC2 mod | HEK293-KCC2, thallium flux FluoZin2 fluorescence; bidirectional: low = inhibitor, high = activator | raw Tl+ flux slope (below DMSO = inhibition, above = activation) at 10 µM | 3,700 tested, 48% active | AID 1717, 2009;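 active = thallium flux slope beyond 3 SD from same-plate DMSO control mean in most replicates, usually higher, sometimes lower; inconclusive = repeat tests gave conflicting results; inactive = no significant difference from controls in most replicates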;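 note: slope of initial-normalized fluorescence between seconds 10 and 20 after thallium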
HEK293 Tl flux2 – native HEK Tl+ uptake effects, second counter-screen – HEK cells, counterscreen 2, counter-screen for KCC2 modulator project, confirmation; shares compounds with KCC2 mod; thallium flux slope at 10 µM; HEK293 parental, thallium flux FluoZin-2 fluorescence slope; 3,700 tested, 33% active;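 active = thallium flux slope above the same plate's solvent-control mean plus 3 SD in both duplicate wells; inconclusive = duplicate wells that disagreed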;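 note: run without ouabain in cells lacking the KCC2 cotransporter; slope of fluorescence scaled to its starting value between 10 and 20 s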
Starred values were filed as active, the others as inactive; u = inconclusive; x = no result shown. Sampled rows, rich in hits. Any-hit rate of the full collection: about 5.8%.

SMILES	WT yeast gro inh	14-3-3 Bad inh	NCF1 inh	RBBP9 inhibitor	KCC2 mod	ROMK mod	KCC2 sec1	KCC2 bumet counter	KCC2 sec2	HEK counter1	KCC2 ouabain	HEK293 Tl flux2
COC(=O)CN1C(=O)C2(C(C#N)=C(N)Oc3n[nH]c(-c4cccs4)c32)c2ccccc21 (stereo unspecified)	21	7	5	7	0.05	0.0011	x	x	x	x	x	x
CC12CCC(C(=O)Nc3nccs3)(OC1=O)C2(C)C (stereo unspecified)	8	-14	-10	-9	0.082	x	x	x	x	x	x	x
O=C(Cn1cnc2ccccc2c1=O)Nc1nnc(SCc2ccccc2)s1	-10	x	1	-11	x	0.36	0.0089	0.0067	0.029	0.009*	0.021	u
O=C(CSc1nnc(SCc2cccc3ccccc23)s1)c1ccc2c(c1)OCO2	22	-3	-21	-4	x	x	u	0.028*	0.04*	0.034*	0.032*	0.035*
CC(CCc1ccccc1)N1CCN(Cc2ccccc2)CC1 (stereo unspecified)	-10	6	-8	-7	-0.057	x	x	x	x	x	x	x
FC(F)(F)c1ccccc1-n1c(CN2CCCCC2)n[nH]c1=S	x	0	-4	0	1.6	x	x	x	x	x	x	x
COc1ccc(Cl)cc1NC(=O)CC(C)=O	8	-10	8	-5	7.3*	x	u	u	0.033	0.0081	0.023	0.011
CC(C)(C)OC(=O)[C@H](Cc1ccccc1)NC(=O)c1nc[nH]c1C(=O)N[C@@H](Cc1ccccc1)C(=O)OC(C)(C)C	x	-8	-19	x	3.4*	x	0.0058	0.004	0.032	0.0072	0.019	0.0092
CCSc1nc(=S)cc(C)[nH]1	x	-3	-6	4	46*	x	0.027*	0.052*	u	0.034*	0.043*	0.018*
Cc1ccc(S(=O)(=O)N(C)CCCC(=O)NC(C)(C)C)cc1	1	-2	4	-4	0.19	0.46	x	x	x	x	x	x
CCOc1ccc(NC(=S)NC(=O)/C=C/c2ccc(C)cc2)c([N+](=O)[O-])c1	10	19	6	-1	-0.24	0.49	x	x	x	x	x	x
CC1CCN(CCCNC(=O)c2ccc3c(Cl)c4c(nc3c2)CCCC4)CC1	x	-1	-1	0	-0.16	x	x	x	x	x	x	x
CCc1cc2c(SCc3nc4sc(C(C)=O)c(C)c4c(=O)[nH]3)ncnc2s1	x	-3	-111	-14	43*	x	u	0.056*	0.052*	0.043*	0.053*	0.04*
O=C(Oc1cc(-c2ccccc2)no1)c1ccc(Cl)cc1	9	-7	-15	-11	-5.5*	0.78	0.0083	0.0064	0.033	0.0072	0.021	0.0096
COc1cccc(C(=O)Nc2nnc(-c3ccc(F)cc3)o2)c1	59	-8	-8	x	15*	x	0.0096*	0.05*	0.047*	0.035*	0.047*	0.023*
OC1CCN(C(=S)NCCc2ccccc2)CC1	-4	-13	-10	-3	-0.57	1.3	x	x	x	x	x	x
CC(Sc1nnnn1-c1ccccc1)C(=O)Nc1ccc(Cl)cn1 (stereo unspecified)	25	-8	-1	-14	-4.4*	0.044	0.0073	0.0043	0.026*	0.006*	0.015*	u
C/C(=C\C(=O)c1ccncc1)Nc1ccccc1O	-17	-4	-4	-3	19*	x	0.015*	0.024*	0.032	0.011*	0.029	0.011*
O=C(NNc1ncnc2ccccc12)c1cccc(Cl)c1	x	-2	12	-6	-0.18	-0.2	x	x	x	x	x	x
Cc1ccc2c(c1)c(N=NC(N)=S)c(O)n2Cc1ccccc1	6	-2	-1	3	4.3*	x	0.0051	0.0075*	0.03	0.011*	0.022	0.014*
Cc1csc(NC(=O)CCc2c(C)nc3cc(-c4ccc(Cl)cc4)nn3c2C)n1	31	22	12	-11	0.77	-0.83	x	x	x	x	x	x
COc1ccccc1C(C)NCC(=O)Nc1c(F)cccc1F (stereo unspecified)	13	-2	-4	0	-0.73	-1.1	x	x	x	x	x	x
CCOc1nc(-c2ccc(C)cc2)ccc1-c1noc(-c2cccnc2)n1	-12	4	-17	-7	2.9*	-0.52	0.0083	0.0046	0.029	0.0076	0.02	0.01
O=C(N/N=C/c1ccc(O)cc1)Nc1cccc2nsnc12	10	0	-25	1	0.88	0.76	x	x	x	x	x	x
O=C(CCc1ccccc1)NNC(=O)c1ccc(F)cc1	5	11	-1	-4	0.038	1.5	x	x	x	x	x	x
FC(F)(F)c1cc(-c2ccccc2)nc(NCC2CCCO2)n1 (stereo unspecified)	28	-7	-16	-3	x	0.012	x	x	x	x	x	x
O=C(Cn1cnc2c(nnn2Cc2ccccc2)c1=O)c1ccccc1	-3	5	-11	-4	-4.7*	x	0.0059	0.0048	0.024*	u	0.014*	0.011

Compound activity (PubChem BioAssay)
